The subject of data set [1] is Leishmania donovani. Kind of data set: Antiparasitic activity against Leishmania donovani MHOM/SD/1962/1S-Cl2d axenic amastigotes at 50 uM by alamar blue assay. Type of data set: functional.
Data set [2] can be described thus: Cytotoxicity against human THP1 cells at 12.5 uM after 48 hrs by alamar blue assay. As to conditions: THP-1 cells, read-out: INH. It is filed as cell-based. In short, it runs like this:
(§1)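 THP-1 cells in complete RPMI-1640, 10% FCS, added to compounds in medium with DMSO, triplicate, 48 h at 37 °C, 5% CO2; alamarBlue added, 3 h further incubation, fluorescence ex 544/em 590 nm; % growth inhibition.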

Data set [3] deals with Leishmania donovani. Kind of data set: Antiparasitic activity against Leishmania donovani MHOM/SD/1962/1S-Cl2d amastigotes in human THP1 cells at 25 uM after 48 hrs by microplate reader. It is filed as functional. As to conditions: THP-1, 48 h.
A short description of data set [4]: Cytotoxicity against human THP1 cells at 50 uM after 48 hrs by alamar blue assay. Type of data set: cell-based. As to conditions: THP-1 cells, read-out: INH. In short, it runs like this:
as §1

The test system of data set [5] is Leishmania donovani. Kind of data set: Antiparasitic activity against Leishmania donovani MHOM/SD/1962/1S-Cl2d amastigotes in human THP1 cells at 12.5 uM after 48 hrs by microplate reader. It is filed as functional. Particulars: THP-1, 48 h.
The nature of data set [6]: Cytotoxicity against human THP1 cells at 25 uM after 48 hrs by alamar blue assay. It is filed as cell-based. As to conditions: THP-1 cells, read-out: INH. The method, boiled down: as §1
Data set [7] deals with Leishmania donovani. Kind of data set: Antiparasitic activity against Leishmania donovani MHOM/SD/1962/1S-Cl2d amastigotes in human THP1 cells at 50 uM after 48 hrs by microplate reader. Type of data set: functional. Particulars: THP-1, 48 h.
The subject of data set [8] is Leishmania donovani. Briefly: Antiparasitic activity against Leishmania donovani MHOM/SD/1962/1S-Cl2d axenic amastigotes at 15 uM by alamar blue assay. Type of data set: functional.
Data set [9] deals with Leishmania donovani. Kind of data set: Antiparasitic activity against Leishmania donovani MHOM/SD/1962/1S-Cl2d axenic amastigotes at 1 uM by alamar blue assay. Type of data set: functional.
The nature of data set [10]: Toxicity against peritoneal macrophages assessed as survival induces at 68 uM. Type of data set: cell-based, Peritoneal macrophage cell. Particulars: read-out: Survival.
Data set [11] is described as follows: Toxicity against peritoneal macrophages assessed as survival induces at 136 uM. Type of data set: cell-based, Peritoneal macrophage cell. Particulars: read-out: Survival.
In data set [12] the test system is Leishmania amazonensis. Kind of data set: Antiparasitic activity against Leishmania amazonensis assessed as survival index at 136 uM. Type of data set: functional.
Data set [13] deals with Leishmania amazonensis. Briefly: Antiparasitic activity against Leishmania amazonensis assessed as survival index at 68 uM. Type of data set: functional.
Data set [14] deals with Leishmania donovani. Kind of data set: Antileishmanial activity against Leishmania donovani amastigotes. It is filed as functional, organism-based.
The subject of data set [15] is Leishmania donovani. Kind of data set: Antileishmanial activity against Leishmania donovani promastigotes. It is filed as functional, organism-based.
Data set [16] has as its system Leishmania donovani. Kind of data set: Antileishmanial activity against Leishmania donovani infected golden hamster assessed as reduction of parasite burden at 10 mg/kg after 6 weeks. It is filed as functional. Further details: scale not given: the % may be the effect or the level left.

We go through 25 molecules from ChEMBL document CHEMBL1156921, “Synthesis and anti-leishmanial activity of heterocyclic betulin derivatives” (Bioorg Med Chem, 2010).

As for `CC(C)[C@@]12CC[C@]3(COC(=O)c4ccccc4)CC[C@]4(C)C(=C31)[C@H](C[C@@H]1[C@@]3(C)CC[C@H](OC(=O)c5ccccc5)C(C)(C)[C@@H]3CC[C@]14C)n1c(=O)n(-c3ccccc3)c(=O)n12`, at 50 µM the inhibition with Leishmania donovani [1] was 0%.

Consider `CC(=O)OC[C@]12CC[C@]3(C(C)C)C1=C1[C@H](C[C@@H]4[C@@]5(C)CC[C@H](OC(C)=O)C(C)(C)[C@@H]5CC[C@@]4(C)[C@]1(C)CC2)n1c(=O)n(-c2cccc([N+](=O)[O-])c2)c(=O)n13`, for which the inhibition at 50 µM with Leishmania donovani [1] came to 30%.

Molecule `CC(C)[C@@]12CC[C@]3(CO)CC[C@]4(C)C(=C31)[C@H](C[C@@H]1[C@@]3(C)CC[C@H](O)C(C)(C)[C@@H]3CC[C@]14C)n1c(=O)n(C)c(=O)n12` showed an inhibition at 50 µM with Leishmania donovani [1] of 50%.

Regarding `CC(=O)OC[C@]12CC[C@]3(C(C)C)C1=C1[C@H](C[C@@H]4[C@@]5(C)CC[C@H](OC(C)=O)C(C)(C)[C@@H]5CC[C@@]4(C)[C@]1(C)CC2)n1c(=O)[nH]c(=O)n13`, 50 µM produced 88% inhibition with Leishmania donovani [1]. Further, the cytotoxicity at 48 h, 12.5 µM in data set [2] was 0%. The molecule also displayed an inhibition at 25 µM with Leishmania donovani [3] of 55%. Also, in [4], the cytotoxicity at 48 h, 50 µM was 97%. The molecule further had an inhibition at 12.5 µM in the data set with Leishmania donovani [5] of 4.8%. Also, the cytotoxicity at 48 h, 25 µM in data set [6] came out at 2.4%.

In turn, `CC(=O)OC[C@]12CC[C@]3(C(C)C)C1=C1[C@H](C[C@@H]4[C@@]5(C)CC[C@H](OC(C)=O)C(C)(C)[C@@H]5CC[C@@]4(C)[C@]1(C)CC2)n1c(=O)n(-c2ccc4c(c2)CCC4)c(=O)n13` yielded an inhibition at 50 µM with Leishmania donovani [1] of 23%.

As for `CC(=O)OC[C@]12CC[C@]3(C(C)C)C1=C1[C@H](C[C@@H]4[C@@]5(C)CC[C@H](OC(C)=O)C(C)(C)[C@@H]5CC[C@@]4(C)[C@]1(C)CC2)n1c(=O)n(C)c(=O)n13`, in the data set with Leishmania donovani [1], the inhibition at 50 µM came to 98%. The cytotoxicity at 48 h, 12.5 µM in data set [2] is 39%. In data set [4], the cytotoxicity at 48 h, 50 µM stood at 94%. This molecule also had an inhibition at 12.5 µM in the data set on Leishmania donovani [5] of 60%. Moreover, in data set [6], the cytotoxicity at 48 h, 25 µM turned out to be 78%.

In turn, `CC(C)[C@@]12CC[C@]3(COC(=O)C4CCCCC4)CC[C@]4(C)C(=C31)[C@H](C[C@@H]1[C@@]3(C)CC[C@H](OC(=O)C5CCCCC5)C(C)(C)[C@@H]3CC[C@]14C)n1c(=O)n(C(C)(C)C)c(=O)n12` showed an inhibition at 50 µM with Leishmania donovani [1] of 4.8%.

The molecule `CC(=O)OC[C@]12CC[C@]3(C(C)C)C1=C1[C@H](C[C@@H]4[C@@]5(C)CC[C@H](OC(C)=O)C(C)(C)[C@@H]5CC[C@@]4(C)[C@]1(C)CC2)n1c(=O)n(Cc2ccccc2)c(=O)n13` gave an inhibition at 50 µM in the data set on Leishmania donovani [1] of 25%.

In turn, `COc1cccc(-n2c(=O)n3n(c2=O)[C@]2(C(C)C)CC[C@]4(COC(C)=O)CC[C@]5(C)C(=C42)[C@@H]3C[C@@H]2[C@@]3(C)CC[C@H](OC(C)=O)C(C)(C)[C@@H]3CC[C@]25C)c1` had an inhibition at 50 µM in the data set on Leishmania donovani [1] of 44%.

The molecule `CC(=O)OC[C@]12CC[C@]3(C(C)C)C1=C1[C@H](C[C@@H]4[C@@]5(C)CC[C@H](OC(C)=O)C(C)(C)[C@@H]5CC[C@@]4(C)[C@]1(C)CC2)n1c(=O)n(-c2ccc(F)cc2)c(=O)n13` came in with an inhibition at 50 µM in the data set with Leishmania donovani [1] of 48%.

As to `CC(=O)OC[C@]12CC[C@]3(C(C)C)C1=C1[C@H](C[C@@H]4[C@@]5(C)CC[C@H](OC(C)=O)C(C)(C)[C@@H]5CC[C@@]4(C)[C@]1(C)CC2)n1c(=O)n(-c2ccc(Cl)cc2)c(=O)n13`, in the data set with Leishmania donovani [1], the inhibition at 50 µM came to 30%.

For the molecule `CC(=O)OC[C@]12CC[C@]3(C(C)C)C1=C1[C@H](C[C@@H]4[C@@]5(C)CC[C@H](OC(C)=O)C(C)(C)[C@@H]5CC[C@@]4(C)[C@]1(C)CC2)n1c(=O)n(-c2ccc(C(C)=O)cc2)c(=O)n13`, in the data set on Leishmania donovani [1], 50 µM produced 45% inhibition.

In the data set on Leishmania donovani [1], `CC(=O)OC[C@]12CC[C@]3(C(C)C)C1=C1[C@H](C[C@@H]4[C@@]5(C)CC[C@H](OC(C)=O)C(C)(C)[C@@H]5CC[C@@]4(C)[C@]1(C)CC2)n1c(=O)n(-c2cccc4ccccc24)c(=O)n13` came in with an inhibition at 50 µM of 58%.

Turning to `CC(=O)OC[C@]12CC[C@]3(C(C)C)C1=C1[C@H](C[C@@H]4[C@@]5(C)CC[C@H](OC(C)=O)C(C)(C)[C@@H]5CC[C@@]4(C)[C@]1(C)CC2)n1c(=O)n(-c2ccccc2)c(=O)n13`, the inhibition at 50 µM in the data set on Leishmania donovani [1] was 36%.

The molecule `CC(C)[C@@]12CC[C@]3(CO)CC[C@]4(C)C(=C31)[C@H](C[C@@H]1[C@@]3(C)CC[C@H](O)C(C)(C)[C@@H]3CC[C@]14C)n1c(=O)n(-c3ccccc3)c(=O)n12` yielded an inhibition at 50 µM in the data set on Leishmania donovani [1] of 48%.

As to `CCCCn1c(=O)n2n(c1=O)[C@]1(C(C)C)CC[C@]3(COC(C)=O)CC[C@]4(C)C(=C31)[C@@H]2C[C@@H]1[C@@]2(C)CC[C@H](OC(C)=O)C(C)(C)[C@@H]2CC[C@]14C`, the inhibition at 50 µM in the data set on Leishmania donovani [1] came to 49%.

As for `CCn1c(=O)n2n(c1=O)[C@]1(C(C)C)CC[C@]3(COC(C)=O)CC[C@]4(C)C(=C31)[C@@H]2C[C@@H]1[C@@]2(C)CC[C@H](OC(C)=O)C(C)(C)[C@@H]2CC[C@]14C`, the inhibition at 50 µM in the data set on Leishmania donovani [1] is 88%. The cytotoxicity at 48 h, 12.5 µM in data set [2] came to 8.5%. Further, in the data set with Leishmania donovani [3], the inhibition at 25 µM was 53%. Further, in data set [4], the cytotoxicity at 48 h, 50 µM was 48%. For the same molecule, the inhibition at 12.5 µM in the data set on Leishmania donovani [5] worked out at 0%. Moreover, in data set [6], the cytotoxicity at 48 h, 25 µM came out at 13%.

For `CCC(=O)OC[C@]12CC[C@]3(C(C)C)C1=C1[C@H](C[C@@H]4[C@@]5(C)CC[C@H](OC(=O)CC)C(C)(C)[C@@H]5CC[C@@]4(C)[C@]1(C)CC2)n1c(=O)n(C)c(=O)n13`, the inhibition at 50 µM stood at 83% in the data set with Leishmania donovani [7] and 93% in the data set on Leishmania donovani [1]. For the same molecule, in data set [2], the cytotoxicity at 48 h, 12.5 µM is 5%. The molecule also displayed an inhibition at 25 µM in the data set on Leishmania donovani [3] of 55%. For the same molecule, the cytotoxicity at 48 h, 50 µM in data set [4] is 16%. The inhibition at 12.5 µM with Leishmania donovani [5] is 18%. The cytotoxicity at 48 h, 25 µM in data set [6] was 15%.

In the case of `CCCC(=O)OC[C@]12CC[C@]3(C(C)C)C1=C1[C@H](C[C@@H]4[C@@]5(C)CC[C@H](OC(=O)CCC)C(C)(C)[C@@H]5CC[C@@]4(C)[C@]1(C)CC2)n1c(=O)n(C)c(=O)n13`, the inhibition at 15 µM in the data set on Leishmania donovani [8] was 26%.

With `CC(C)[C@@]12CC[C@]3(COC(=O)C4CCCCC4)CC[C@]4(C)C(=C31)[C@H](C[C@@H]1[C@@]3(C)CC[C@H](OC(=O)C5CCCCC5)C(C)(C)[C@@H]3CC[C@]14C)n1c(=O)n(C)c(=O)n12`, in the data set on Leishmania donovani [1], the inhibition at 50 µM stood at 5.5%.

The molecule `CC(C)[C@@]12CC[C@]3(COC(=O)c4ccccc4)CC[C@]4(C)C(=C31)[C@H](C[C@@H]1[C@@]3(C)CC[C@H](OC(=O)c5ccccc5)C(C)(C)[C@@H]3CC[C@]14C)n1c(=O)n(C)c(=O)n12` gave an inhibition at 50 µM in the data set with Leishmania donovani [1] of 0%.

Take `CC(C)C(=O)OC[C@]12CC[C@]3(C(C)C)C1=C1[C@H](C[C@@H]4[C@@]5(C)CC[C@H](OC(=O)C(C)C)C(C)(C)[C@@H]5CC[C@@]4(C)[C@]1(C)CC2)n1c(=O)n(C)c(=O)n13`: the inhibition at 15 µM in the data set on Leishmania donovani [8] worked out at 19%.

`C[C@@H]1[C@H](O)[C@@H](C)/C=C/C=C/C=C/C=C/C=C/C=C/C=C/[C@H](O[C@@H]2O[C@H](C)[C@@H](O)[C@H](N)[C@@H]2O)C[C@@H]2O[C@](O)(C[C@@H](O)C[C@@H](O)[C@H](O)CC[C@@H](O)C[C@@H](O)CC(=O)O[C@H]1C)C[C@H](O)[C@H]2C(=O)O` [AMPHOTERICIN B] had an inhibition at 1 µM in the data set on Leishmania donovani [9] greater than 90%.

With `C=C(C)[C@@H]1CC[C@]2(C=O)CC[C@]3(C)[C@H](CC[C@@H]4[C@@]5(C)CC[C@H](O)C(C)(C)[C@@H]5CC[C@]43C)[C@@H]12` [BETULINALDEHYDE], the viability at 68 µM in data set [10] was 80%. Further, in data set [11], the viability at 136 µM amounted to 70%. Also, the survival at 136 µM in the data set with Leishmania amazonensis [12] worked out at 12%. Also, in the data set on Leishmania amazonensis [13], the survival at 68 µM worked out at 42%.

Consider `C=C(C)[C@@H]1CC[C@]2(C(=O)O)CC[C@]3(C)[C@H](CC[C@@H]4[C@@]5(C)CC[C@H](O)C(C)(C)[C@@H]5CC[C@]43C)[C@@H]12` [BETULINIC ACID], for which the IC50 stood at 4.1 µM in the data set on Leishmania donovani [14] and 2.6 µM in the data set on Leishmania donovani [15]. Also, in the data set on Leishmania donovani [16], the Activity was determined as 92%.
